Shown are actives, neighbours in structure and some others; about 1.6% of the full set was active somewhere.
Mdm2 ligase inh – Mdm2 E3 ligase (human) inhibition; hit rate 0.11% among 210,000; Q00987; cell-based MDM2 ubiquitination luciferase reporter, 2 h; 0 = plate control, 100 = twice control, blank-subtracted; signal enhancement, % at 5 µM; AID 1230;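 active = signal enhancement of 30% or more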;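 also: luminescence tracks abundance of the self-degrading MDM2-luciferase fusion protein; higher signal means inhibition of MDM2 E3 ligase activity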
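Assay system: stable mammalian line carrying autodegrading MDM2–luciferase fusion reporter; Input: 2000 cells in each well; Compound dosing: single-point 5 µM; Schedule: 2 h compound exposure at 37 °C; Signal: SteadyLite luciferase luminescence after 15 min room-temperature reagent incubation; Evaluation: % luminescence enhancement versus blank-corrected plate control mean; Benchmarks: plate controls and plate blanks.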
Wee1 stabilizer – blocks degradation of human Wee1 kinase | P30291 | HeLa Luc-Wee1K328M stability, luciferase luminescence; 100% = proteasome inhibitor MG132 effect | reporter increase, % at 5 µM | hit rate 1.2% among 220,000 | AID 1321;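 active = activation above the mean of all tested compounds plus 3 SD, set per screening run, cut at about 8.8% in these data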;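 also: cells exposed to compound for 20 h before luminescence read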
Target sequence (P30291 whole entry K328M): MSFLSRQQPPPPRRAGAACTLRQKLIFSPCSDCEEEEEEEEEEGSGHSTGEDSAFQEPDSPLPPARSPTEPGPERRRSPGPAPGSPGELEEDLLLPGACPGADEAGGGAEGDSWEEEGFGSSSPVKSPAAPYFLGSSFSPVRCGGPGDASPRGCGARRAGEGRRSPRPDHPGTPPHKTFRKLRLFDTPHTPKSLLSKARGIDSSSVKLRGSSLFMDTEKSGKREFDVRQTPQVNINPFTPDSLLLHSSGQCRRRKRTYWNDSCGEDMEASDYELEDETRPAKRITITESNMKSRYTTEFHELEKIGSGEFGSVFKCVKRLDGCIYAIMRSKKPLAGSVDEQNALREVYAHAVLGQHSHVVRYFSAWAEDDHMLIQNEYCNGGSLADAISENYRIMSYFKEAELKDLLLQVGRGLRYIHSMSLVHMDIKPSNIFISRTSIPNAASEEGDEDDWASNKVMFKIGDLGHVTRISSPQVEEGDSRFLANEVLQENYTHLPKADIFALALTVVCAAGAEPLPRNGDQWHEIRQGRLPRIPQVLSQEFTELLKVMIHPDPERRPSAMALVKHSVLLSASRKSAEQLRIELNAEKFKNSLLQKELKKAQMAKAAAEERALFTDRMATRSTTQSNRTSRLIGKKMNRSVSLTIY
Pf gametocyte – inhibitors of late stage P. falciparum gametocyte viability. AID 743093. P. falciparum stage V gametocytes, ATP luminescence, 24 h. hit rate 0.065% among 150,000. inhibition, % at 10.9 µM;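 active = inhibition above the mean plus 3 SD of compounds within the control limits, set per campaign, cut at about 38% in these data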
zVAD death inh – L929 zVAD cell death inhibition | hit rate 0.38% among 220,000 | AID 1377 | viability rescue, % at 10 µM | L929 zVAD necroptosis rescue, ATP luminescence, 24 h; with zVAD 60 µM;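 active = activation, scaled between plate controls, above about 75%, limit read from the data; inactive = activation under that limit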
TNF death inh – blocks TNF-alpha induced death of Jurkat FADD-/- cells; Jurkat FADD-/- TNF necroptosis rescue, ATP luminescence, 24 h; 0 = TNF only, 100 = no-TNF cells; activation (protection from cell death), % at 10 µM; hit rate 0.068% among 220,000; AID 463075;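 active = activation, meaning protection from cell death, of at least 50% relative to plate controls; inactive = activation below 50%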;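 also: necroptosis triggered by 40 ng/mL TNF-alpha added together with compound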
A number is an active result; - = inactive; . = not tested or not shown.

SMILES | Mdm2 ligase inh | Wee1 stabilizer | Pf gametocyte | zVAD death inh | TNF death inh
CC(=NCc1cccc(Cl)c1)c1nc(-c2ccco2)oc1O | - | 9.4 | - | - | -
COc1ccc(CCn2c(-c3ccccc3)nc3c(c(=O)c4ccccc4n3C)c2=O)cc1 | - | - | - | - | -
CC(C)N1C(=O)c2ccccc2N(Cc2ccccc2)S1(=O)=O | - | 10 | - | - | -
O=C(CCCN1C(=O)/C(=C\c2cccs2)SC1=S)NNC(=O)c1cccnc1 | - | 10 | - | - | -
Cc1ccc(NC(=O)CSc2nnc(CNC(=O)C34CC5CC(CC(C5)C3)C4)n2-c2ccc(F)cc2)cc1 | - | - | . | - | -
O=C(N/N=C/c1ccccc1)NC1CCCCC1 | - | - | . | - | -
Cc1c(C(=O)N/N=C/c2cccnc2)sc(=S)n1C | - | - | - | - | -
O=C(Nc1nnc(COc2ccc(Cl)cc2)s1)c1ccco1 | - | 9.8 | - | - | -
Cc1ccc(S(=O)(=O)Cn2nnnc2CN2CCOCC2)cc1 | - | 11 | - | - | -
O=C(Nc1cccc(C(F)(F)F)c1)c1cc(S(=O)(=O)N2CCCCC2)ccc1N1CCOCC1 | 38 | - | - | - | -
Oc1ccccc1/C=N/Nc1cccc2cccnc12 | - | - | . | - | -
COc1ccc2c(c1)c(C(=O)O)c(C)n2-c1ccccc1 | - | - | - | - | -
Cc1ccc(N=Nc2ccc(O)c(/C=N\NC(=O)c3ccc(N)cc3)c2)cc1C | - | 9.5 | - | - | -
C/C(Cl)=C/CN1C(=O)C2C3C=CC(C3)C2C1=O (centres undefined) | - | - | - | - | 68
COc1ccccc1NC(=O)/C=C/c1cc([N+](=O)[O-])ccc1OC(F)F | . | - | - | - | -
CCOC(=O)c1ccccc1NC(=O)C(C)Oc1ccccc1 (centres undefined) | - | 9.7 | . | - | -
Cn1nnnc1NCc1c(F)cccc1Cl | - | 10 | . | - | -
Cc1cccc(OCC(=O)N/N=C\C=C\c2ccc3c(c2)OCO3)c1C | - | - | - | - | -
CCOC(=O)c1ccc(NC(=O)C2(c3ccccc3)CCCC2)cc1 | - | - | - | - | -
Cc1cc(Br)ccc1OCC(=O)NNC(=O)c1ccc(NC(=O)C2CC2)cc1 | - | - | - | - | -
COc1ccc(S(=O)(=O)N(C)CC(=O)NCCC2=CCCCC2)cc1OC | - | - | - | - | -
Cc1ccc(NS(=O)(=O)c2cccc(C(=O)NCCc3c[nH]c4ccccc34)c2)c(C)c1 | - | - | - | - | -
CC/C(=N\NC(=O)c1ccc(N(C)C)cc1)c1ccccc1 | - | 9.5 | - | - | -
Cc1ccc(CNC(=O)C2CC(c3ccccc3C(F)(F)F)=NO2)o1 (centres undefined) | . | . | - | . | .
O=[N+]([O-])c1ccc(O)c(C2=NNC(c3ccccc3F)C2)c1 (centres undefined) | - | 9.6 | - | - | -
SMILES | Mdm2 ligase inh | Wee1 stabilizer | Pf gametocyte | zVAD death inh | TNF death inh
CS(=O)(=O)Nc1ccc(Br)cc1C(=O)c1ccccc1 | - | - | - | - | -
NS(=O)(=O)c1ccc(CNC(=O)/C=C/c2ccccc2[N+](=O)[O-])cc1 | - | - | - | - | -
CC1=NN(C(=O)COc2cc(C)ccc2C(C)C)C(O)(c2ccccc2)C1 (centres undefined) | - | 11 | - | - | -
CCc1cc(=O)oc2cc(C)cc(OCC(=O)C(C)(C)C)c12 | - | - | - | - | -
COc1ccc(CNC(=O)c2cnc(C)cn2)cc1 | - | - | . | - | -
CCc1cc(=O)oc2cc(C)cc(OCC(C)=O)c12 | - | 11 | - | - | -
CC(=O)Nc1ccccc1NC(=O)C/C(C)=N/NC(=O)c1ccncc1 | - | 9.3 | - | - | -
Cc1c(O)ccc(C(=O)COc2ccc(F)cc2)c1O | - | 10 | . | - | -
Cc1ccc(/C=N/NC(=O)Cn2nc(C)c([N+](=O)[O-])c2C)o1 | - | 9.6 | - | - | -
CCOC(=O)c1ccc(NC(=O)CC2S/C(=N/N=C/c3c[nH]c4ccccc34)NC2=O)cc1 (centres undefined) | - | - | . | - | -
CC1(C)OC(C)(C)/C(=C/Nc2ccc(O)cc2)C1=O | . | 9.9 | . | - | -
N#CC1CC(c2ccccc2)=NN1c1ccccc1[N+](=O)[O-] (centres undefined) | - | 10 | - | - | -
COc1ccc(-c2ccnc3nc(N4CCOCC4)nn23)cc1 | - | - | - | - | -
CC(C)(C)c1ccc(NC(=O)Nc2ccc(F)cc2)cc1 | - | 9.6 | - | - | -
COc1ccc(Nc2ncnc3c2oc2ccccc23)cc1 | - | 10 | . | - | -
CC1=C(C(=O)N2CCOCC2)C(c2cccc3ccccc23)NC(=S)N1 (centres undefined) | - | 11 | - | - | -
CC1(C)SC(=S)N(NC(=O)Nc2cccc3ccccc23)C1N(O)C(=O)Nc1ccccc1 (centres undefined) | - | - | - | - | -
COc1ccc2[nH]c(C(=O)O)c(CCNC(C)=O)c2c1 | 40 | - | . | - | -
CCOC(=O)[C@H]1[C@H]2COc3cc(OC)ccc3[C@@H]2N2C(=O)c3cc(C)ccc3NC(=O)[C@@]12C | . | . | - | . | .
CNC(=O)c1cccc(N2CCCC2=O)c1 | - | - | . | - | -
COc1ccc(CCC(=O)Nc2ccccc2C(F)(F)F)cc1 | - | - | . | - | -
COC(=O)c1sccc1NC(=O)/C=C/c1ccc(Cl)cc1Cl | - | - | . | - | -
CC(NC(=O)c1ccccc1Cl)C1COc2ccccc2O1 (centres undefined) | - | - | - | - | -
COc1ccc(-c2cc(C(F)(F)F)n3nc(C(=O)NCCCN4CCOCC4)cc3n2)cc1 | - | 10 | - | - | -
O=S(=O)(c1ccc(F)cc1)N1CCCN(c2nccc(C(F)(F)F)n2)CC1 | - | 9.5 | - | - | -
SMILES | Mdm2 ligase inh | Wee1 stabilizer | Pf gametocyte | zVAD death inh | TNF death inh
Oc1ccc2oc3c(c2c1C=NCc1ccncc1)CCCC3 | - | 25 | - | - | -
COc1ccc(S(=O)(=O)NCCc2nnc3ccc(SCc4cccnc4)nn23)cc1 | . | - | . | - | -
COc1ccc(/C(N)=N/OC(=O)c2cccs2)cc1 | - | 10.0 | - | - | -
CCOc1ccc(/C=C2\SC(=S)N(C(C(=O)O)c3ccccc3)C2=O)cc1OC (centres undefined) | - | - | - | - | -
CCC(CC)C(=O)Nc1cccc(C(=O)Nc2ccc(OC)cc2[N+](=O)[O-])c1 | - | - | - | - | -
Cc1ccsc1C1CC(=O)NC2=C1C(=O)CC(C)(C)C2 (centres undefined) | - | - | - | - | -
COc1ccc(OC)c(NC(=S)N2CCC(C(O)(c3ccccc3)c3ccccc3)CC2)c1 | - | - | 57 | - | -
COC(=O)C(C)N1C(=O)S/C(=C/c2cc(C)n(C(C)C)c2C)C1=O (centres undefined) | - | 9.4 | . | - | -
CCOC(=O)c1ccc(NS(=O)(=O)c2cnc[nH]2)cc1 | - | 11 | . | - | -
CCCCCOC(=O)CSc1nc2c(c(=O)[nH]c(=O)n2C)n1CCc1ccccc1 | - | 9.9 | - | - | -

Assay outcomes: PubChem BioAssay, several laboratories
